This is a sample that favours compounds with a hit; in the whole collection about 0.89% have one here.
TNF necrop inh – inhibitors of TNF-alpha induced necroptosis in Jurkat FADD-/- cells; 220,000 tested, 0.068% active; activation (protection from cell death), % at 10 µM; Jurkat FADD-/- TNF necroptosis rescue, ATP luminescence, 24 h; 0 = TNF only, 100 = no-TNF cells; AID 463075;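 active = activation, meaning protection from cell death, of at least 50% relative to plate controls; inactive = activation below 50%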;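 also: necroptosis triggered by 40 ng/mL TNF-alpha added together with compound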
MDM2 E3 inh – blocks human Mdm2 ubiquitin ligase activity | cell-based MDM2 ubiquitination luciferase reporter, 2 h; 0 = plate control, 100 = twice control, blank-subtracted | signal enhancement, % at 5 µM | 210,000 tested, 0.11% active | AID 1230;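 active = signal enhancement of 30% or more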;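 also: luminescence tracks abundance of the self-degrading MDM2-luciferase fusion protein; higher signal means inhibition of MDM2 E3 ligase activity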
Target sequence (Q00987 whole entry, looked up, the tested form may be a part): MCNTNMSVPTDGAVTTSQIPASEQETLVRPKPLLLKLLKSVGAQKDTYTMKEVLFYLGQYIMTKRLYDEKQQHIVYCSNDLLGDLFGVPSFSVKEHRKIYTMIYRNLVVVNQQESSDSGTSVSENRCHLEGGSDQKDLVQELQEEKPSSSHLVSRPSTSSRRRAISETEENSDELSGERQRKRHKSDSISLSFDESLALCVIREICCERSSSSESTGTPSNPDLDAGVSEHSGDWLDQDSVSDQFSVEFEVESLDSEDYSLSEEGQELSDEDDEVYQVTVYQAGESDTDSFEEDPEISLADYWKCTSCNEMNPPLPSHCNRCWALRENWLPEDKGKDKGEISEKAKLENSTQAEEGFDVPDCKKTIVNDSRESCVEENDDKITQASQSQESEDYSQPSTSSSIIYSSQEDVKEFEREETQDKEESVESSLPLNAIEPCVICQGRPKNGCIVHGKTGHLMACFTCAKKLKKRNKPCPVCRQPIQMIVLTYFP
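System: stable MDM2–luciferase fusion reporter cells / Input: 2000 cells seeded into each well / Schedule: 4 h settle plus 2 h compound, 37 °C / Compound: single-point 5 µM / Buffer or medium: cells held in DMEM / Benchmarks: control and blank well means / Evaluation: percent signal gain over controls, blank-subtracted / Measured by: luciferase luminescence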
HSV augment – HSV replication enhancement | HSV replication augmentation in cells, fold increase | maximum fold increase | 220,000 tested, 0.005% active | AID 1956; in the data active = maximum fold increase above about 1.5; tested in PC3 cells
L929 necroptosis – blocks zVAD induced death of L929 cells. L929 zVAD necroptosis rescue, ATP luminescence, 24 h; with zVAD 60 µM. 220,000 tested, 0.38% active. viability rescue, % at 10 µM;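 active = activation, scaled between plate controls, above about 75%, limit read from the data; inactive = activation under that limit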;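 also: 0% = zVAD with DMSO and 100% = DMSO alone without zVAD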
E-sel TNF inh – TNF alpha driven E-selectin expression inhibition; HUVEC TNFa-induced E-selectin immunofluorescence, high content; 120,000 tested, 0.71% active; inhibition, % at 2 µM;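 active = inhibition above the batch mean plus 3 SD, and confirmed as a hit on visual image review, cut at about 43% in these data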;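 also: 0% = TNF-stimulated DMSO wells and 100% = unstimulated control wells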
* hit, by the source's call; i = inactive; u = inconclusive; x = not tested or not shown.

SMILES	TNF necrop inh	MDM2 E3 inh	HSV augment	L929 necroptosis	E-sel TNF inh
O=C(Cn1cncn1)NCc1cccc2ccccc12	-1	-23	i	0	64*
O=C(c1ccc(Br)cc1)N(Cc1nc2ccccc2c(=O)[nH]1)C1CCCC1	-1	-14	i	-1	x
O=C(Nc1ccccc1)C1=C(c2ccccc2)S(=O)(=O)CCS1(=O)=O	-15	13	i	70	100*
NC(=O)c1ncc(C(F)(F)F)cc1Oc1cccnc1	1	-5	i	0	-27
Cc1ccc(C)n1NC(=O)c1cccs1	-1	-3	i	0	100*
O=C(NC(C(=O)O)c1ccccc1)c1ccccc1 (configuration not stated)	-1	0	i	0	10
COc1ccc(OCc2nnc(SC3CCOC3=O)n2-c2ccccc2)cc1 (configuration not stated)	-2	-18	i	0	x
Cn1c(=O)c(=O)n(C)c2cc(S(=O)(=O)N3CCc4ccccc43)ccc21	-2	-13	i	-1	57*
CCOC(=O)C1(Cc2ccccc2Cl)CCN(Cc2csc(C(C)=O)c2)CC1	2	5	i	0	-9
O=C(N/N=C\c1ccc(Cl)s1)c1cccs1	0	31*	i	1	-11
CCOC(=O)Cc1csc(NC(=O)CN2C(=O)c3ccccc3S2(=O)=O)n1	1	5	i	1	96*
COc1ccc(-n2cnc3cc(NS(=O)(=O)c4ccccc4)ccc32)cc1	53*	-13	i	-1	-2
COc1cc([N+](=O)[O-])ccc1N1C(=O)C2C3C=CC(C4CC34)C2C1=O (configuration not stated)	0	-12	i	2	x
Cc1nnc(SCCN2CCOCC2)c2nn(-c3ccccc3F)c(C)c12	0	79*	i	1	37
COC(=O)c1ccc(S(=O)(=O)NCc2cccc(OC)c2)n1C	-2	3	i	0	64*
Cc1csc(NC(=O)C2COc3ccccc3O2)n1 (configuration not stated)	3	-76	i	0	5
CCOC(=O)C1C(=O)CC(C)(O)C(C(=O)OCC)C1c1ccccc1 (configuration not stated)	1	-4	i	-1	59*
CCC(C)(C)n1nnnc1C(c1ccc(OC)c(OC)c1)N1CCN(c2ccccc2)CC1 (configuration not stated)	2	-8	i	0	83*
Cc1nonc1CN(C)C(=O)c1ccc(OC2CCN(C(=O)c3cccnc3)CC2)cc1	0	-14	i	-1	x
CCOC(=O)CS(=O)(=O)c1nc(-c2ccccc2)cc(C(F)(F)F)n1	-17	19	i	0	67*
CCOc1ccc(OCC)c(NC(=O)CN2CCN(c3cccc(C)c3)CC2)c1	1	-13	x	0	95*
Cc1sc2ncn(Cc3ccccc3F)c(=O)c2c1C	95*	-6	i	1	-23
O=c1[nH]c2ccccc2nc1/C=C/c1ccc(F)cc1	-4	4	i	67	x
COc1ccc2nccnc2c1[N+](=O)[O-]	0	-9	i	0	x
C[C@H](NC(CCc1ccccc1)C(=O)O)C(=O)N1CCC[C@H]1C(=O)O (some centres not stated)	x	x	i	x	x
SMILES	TNF necrop inh	MDM2 E3 inh	HSV augment	L929 necroptosis	E-sel TNF inh
CCc1ccccc1NC1c2ccccc2C(=O)N1Cc1ccco1 (configuration not stated)	-1	-9	i	-1	-17
COCCNS(=O)(=O)c1ccc(C)c(C)c1C	16	-18	i	0	x
C=C(C)CNC(=S)NNC(=O)c1ccc(Br)cc1	1	-7	i	0	x
C1=C(c2ccc(-c3ccccc3)cc2)Nc2ncnn2C1c1ccco1 (configuration not stated)	-1	-10	u	0	65*
Cn1c(CCNC(=O)c2ccc(Cl)c(Cl)c2)nnc1SCc1ccc(Cl)c(Cl)c1	0	-2	i	0	100*
O=S(=O)(NCc1ccccc1)c1ccc(Br)c2nsnc12	-1	-8	i	-1	x
CCOC(=O)c1c(C)[nH]c(C(=O)OCCOc2ccccc2C)c1C	1	-12	i	-1	67*
CC(NCC(O)c1ccc([N+](=O)[O-])cc1)C12CC3CC(CC(C3)C1)C2 (configuration not stated)	0	-5	i	1	x

Screening results deposited in PubChem by several laboratories.
